Assay results taken from ChEMBL document CHEMBL5705899 (Biochem J, 2014).
The source made the active and inactive calls. No cut-off for these calls is given here.

Tests used:
[1] = target: T1, 3-phosphoinositide-dependent protein kinase 1 (Homo sapiens) (UniProt O15530); experiment: Inhibition of PDK1 in human U2OS cells expressing FLAG-tagged SGK3 assessed as reduction in SGK3 phosphorylation at T320 residues at 1 uM after 1 hr by immunoblot analysis; assay type: cell-based
T1 sequence (whole entry): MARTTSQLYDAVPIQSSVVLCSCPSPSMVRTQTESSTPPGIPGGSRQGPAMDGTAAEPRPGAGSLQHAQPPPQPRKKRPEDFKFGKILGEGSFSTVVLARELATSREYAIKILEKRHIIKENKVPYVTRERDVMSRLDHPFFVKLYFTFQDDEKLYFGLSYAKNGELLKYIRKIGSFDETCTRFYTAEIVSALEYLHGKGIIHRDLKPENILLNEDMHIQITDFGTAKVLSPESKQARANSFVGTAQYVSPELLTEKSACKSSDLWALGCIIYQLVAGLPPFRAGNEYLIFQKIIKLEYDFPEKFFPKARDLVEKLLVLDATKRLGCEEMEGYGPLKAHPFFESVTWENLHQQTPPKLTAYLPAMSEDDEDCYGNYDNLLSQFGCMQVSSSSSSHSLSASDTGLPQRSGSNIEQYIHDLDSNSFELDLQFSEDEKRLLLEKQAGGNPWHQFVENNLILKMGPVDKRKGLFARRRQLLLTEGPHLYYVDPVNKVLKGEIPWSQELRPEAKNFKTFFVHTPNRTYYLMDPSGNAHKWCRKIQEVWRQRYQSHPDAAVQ
Outline: (§1)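 U2OS Flp-In cells with doxycycline-induced (0.01 mg/ml, 24 h) full-length SGK3 carrying a C-terminal FLAG tag; treated with 1 μM inhibitor for 1 h. Lysis, anti-FLAG immunoprecipitation, washes (high-salt lysis buffer, lysis buffer, 50 mM Tris pH 7.5/0.1 mM EGTA). IP kinase assay: 30 μM Crosstide, 0.1 mM [γ-32P]ATP, 10 mM Mg acetate, 30 min. Phosphosites then immunoblotted, ECL. Triplicate reactions.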

[2] = target: T1, 3-phosphoinositide-dependent protein kinase 1 (Homo sapiens); experiment: Inhibition of PDK1 in human U2OS cells expressing FLAG-tagged SGK3 assessed as reduction in SGK3 phosphorylation at S486 residues at 1 uM after 1 hr by immunoblot analysis; assay type: cell-based; outline: as §1
[3] = target: T1, 3-phosphoinositide-dependent protein kinase 1 (Homo sapiens); experiment: Inhibition of PDK1 in human U2OS cells expressing FLAG-tagged SGK3 assessed as reduction in SGK3 activity at 1 uM using cross peptide as substrate incubated for 30 mins in presence of [gamma-32P]-ATP by radioactive assay; assay type: cell-based; outline: as §1
U2OS [4] = experiment: Inhibition of PI3K in human U2OS cells expressing FLAG-tagged SGK3 assessed as reduction in PRAS40 phosphorylation T246 residues at 0.01 to 0.5 uM 1 hr by immunoblot analysis; assay type: cell-based; details: dose 0.01-0.5 µM
Outline: (§2)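 FLAG-SGK3 U2OS Flp-In cells (doxycycline-induced) treated for 1 h with class I PI3K inhibitor, 0.5 μM or a dose series as indicated. Lysed in phosphatase-inhibitor buffer, clarified at 16000 g for 10 min at 4°C, Bradford-normalized. Akt, PRAS40 and 4EBP1 phosphosites were read by immunoblot, and SGK3 sites on anti-FLAG immunoprecipitates, with ECL film detection.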

U2OS [5] = experiment: Inhibition of PI3K in human U2OS cells expressing FLAG-tagged SGK3 assessed as reduction in AKT phosphorylation S473 residues at 0.01 to 0.5 uM 1 hr by immunoblot analysis; assay type: cell-based; details: dose 0.01-0.5 µM; outline: as §2
U2OS [6] = experiment: Inhibition of PI3K in human U2OS cells expressing FLAG-tagged SGK3 assessed as reduction in 4EBP1 phosphorylation T37/T46 residues at 0.01 to 0.5 uM 1 hr by immunoblot analysis; assay type: cell-based; details: dose 0.01-0.5 µM; outline: as §2
U2OS [7] = experiment: Inhibition of PI3K in human U2OS cells expressing FLAG-tagged SGK3 assessed as reduction in 4EBP1 phosphorylation S65 residues at 0.01 to 0.5 uM 1 hr by immunoblot analysis; assay type: cell-based; details: dose 0.01-0.5 µM; outline: as §2
U2OS [8] = experiment: Inhibition of PI3K in human U2OS cells expressing FLAG-tagged SGK3 assessed as reduction in AKT phosphorylation T308 residues at 0.01 to 0.5 uM 1 hr by immunoblot analysis; assay type: cell-based; details: dose 0.01-0.5 µM; outline: as §2
[9] = target: Serine/threonine-protein kinase mTOR (Homo sapiens) (UniProt P42345); experiment: Inhibition of mTOR in human U2OS cells expressing FLAG-tagged SGK3 assessed as reduction in 4EBP1 phosphorylation S65 residues at 0.1 uM 1 hr by immunoblot analysis; assay type: cell-based
Outline: (§3)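 Doxycycline-induced FLAG-SGK3 U2OS Flp-In cells exposed to 0.1 μM mTOR inhibitor for 1 h. Clarified lysates immunoblotted for 4EBP1 phosphosites (Thr37/Thr46, Ser65), ECL film detection.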

[10] = target: Serine/threonine-protein kinase mTOR (Homo sapiens) (UniProt P42345); experiment: Inhibition of mTOR in human U2OS cells expressing FLAG-tagged SGK3 assessed as reduction in 4EBP1 phosphorylation T37/T46 residues at 0.1 uM 1 hr by immunoblot analysis; assay type: cell-based; outline: as §3
U2OS [11] = experiment: Inhibition of PI3K in human U2OS cells expressing FLAG-tagged SGK3 assessed as reduction in SGK3 phosphorylation at T320 residues 0.5 uM after 1 hr by immunoblot analysis; assay type: cell-based; outline: as §2
U2OS [12] = experiment: Inhibition of PI3K in human U2OS cells expressing FLAG-tagged SGK3 assessed as reduction in SGK3 activity at 0.5 uM using cross peptide as substrate incubated for 1 to 2 mins in presence of [gamma-32P]-ATP by radioactive assay; assay type: cell-based; details: time 1-2 min
U2OS [13] = experiment: Inhibition of PI3K in human U2OS cells expressing FLAG-tagged SGK3 assessed as reduction in 4EBP1 phosphorylation T37/T46 residues at 0.5 uM 1 hr by immunoblot analysis; assay type: cell-based; outline: as §2
U2OS [14] = experiment: Inhibition of PI3K in human U2OS cells expressing FLAG-tagged SGK3 assessed as reduction in AKT phosphorylation S473 residues at 0.5 uM 1 hr by immunoblot analysis; assay type: cell-based; outline: as §2
U2OS [15] = experiment: Inhibition of PI3K in human U2OS cells expressing FLAG-tagged SGK3 assessed as reduction in PRAS40 phosphorylation T246 residues at 0.5 uM 1 hr by immunoblot analysis; assay type: cell-based; outline: as §2
U2OS [16] = experiment: Inhibition of PI3K in human U2OS cells expressing FLAG-tagged SGK3 assessed as reduction in SGK3 phosphorylation at S486 residues 0.5 uM after 1 hr by immunoblot analysis; assay type: cell-based; outline: as §2
U2OS [17] = experiment: Inhibition of PI3K in human U2OS cells expressing FLAG-tagged SGK3 assessed as reduction in NDRG1 phosphorylation at T346 residues at 0.5 uM 1 hr by immunoblot analysis; assay type: cell-based
U2OS [18] = experiment: Inhibition of PI3K in human U2OS cells expressing FLAG-tagged SGK3 assessed as reduction in AKT phosphorylation T308 residues at 0.5 uM 1 hr by immunoblot analysis; assay type: cell-based; outline: as §2
U2OS [19] = experiment: Inhibition of PI3K in human U2OS cells expressing FLAG-tagged SGK3 assessed as reduction in SGK3 phosphorylation at T320 residues 0.5 uM after 1 to 2 mins by immunoblot analysis; assay type: cell-based; details: time 1-2 min
U2OS [20] = experiment: Inhibition of PI3K in human U2OS cells expressing GFP-PHAkt1 assessed as reduction in IGF-stimulated PtdIns(3,4,5)P3/PtdIns(3,4)P2 level in endosome at 0.5 uM pre incubated for 1 hr followed by IGF stimulation and measured after 15 mins by Alexa Fluor 488 staining based fluorescence microscopic analysis; assay type: subcellular; details: time 1.25 hrs
[21] = target: Phosphatidylinositol 3-kinase catalytic subunit type 3 (Homo sapiens) (UniProt Q8NEB9); experiment: Inhibition of Vps34 in human U2OS cells expressing GFP-2xFYVEHrs assessed as reduction in PtdIns(3)P level in endosome at 0.5 uM incubated for 1 hr by Alexa Fluor 488 staining based fluorescence microscopic analysis relative to control
Outline: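 U2OS clone with low stable expression of lentiviral GFP–2×FYVEHrs; 1 h inhibitor exposure. Permeabilized by a freeze–thaw in liquid nitrogen, then fixed in 4% paraformaldehyde, stained with anti-GFP plus Alexa Fluor 488 secondary and DAPI. Ten random fields of 20–25 cells each; fluorescence per cell (field total/cell count) expressed relative to DMSO, mean±S.D.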

U2OS [22] = experiment: Inhibition of PI3K in human U2OS cells expressing FLAG-tagged SGK3 assessed as reduction in 4EBP1 phosphorylation S65 residues at 0.5 uM 1 hr by immunoblot analysis; assay type: cell-based; outline: as §2
[23] = target: Phosphatidylinositol 3-kinase catalytic subunit type 3 (Homo sapiens) (UniProt Q8NEB9); experiment: Inhibition of Vps34 in human U2OS cells expressing C-terminal tagged-SGK3 assessed as reduction in SGK3 level in endosome at 0.5 uM incubated for 1 hr by Alexa Fluor 594 staining based fluorescence microscopic analysis; assay type: subcellular
U2OS [24] = experiment: Inhibition of PI3K in human U2OS cells expressing FLAG-tagged SGK3 assessed as reduction in SGK3 phosphorylation at S486 residues 0.5 uM after 1 to 2 mins by immunoblot analysis; assay type: cell-based; details: time 1-2 min

Phosphatidylinositol 3-kinase catalytic subunit type 3 (Homo sapiens), sequence (Q8NEB9 whole entry): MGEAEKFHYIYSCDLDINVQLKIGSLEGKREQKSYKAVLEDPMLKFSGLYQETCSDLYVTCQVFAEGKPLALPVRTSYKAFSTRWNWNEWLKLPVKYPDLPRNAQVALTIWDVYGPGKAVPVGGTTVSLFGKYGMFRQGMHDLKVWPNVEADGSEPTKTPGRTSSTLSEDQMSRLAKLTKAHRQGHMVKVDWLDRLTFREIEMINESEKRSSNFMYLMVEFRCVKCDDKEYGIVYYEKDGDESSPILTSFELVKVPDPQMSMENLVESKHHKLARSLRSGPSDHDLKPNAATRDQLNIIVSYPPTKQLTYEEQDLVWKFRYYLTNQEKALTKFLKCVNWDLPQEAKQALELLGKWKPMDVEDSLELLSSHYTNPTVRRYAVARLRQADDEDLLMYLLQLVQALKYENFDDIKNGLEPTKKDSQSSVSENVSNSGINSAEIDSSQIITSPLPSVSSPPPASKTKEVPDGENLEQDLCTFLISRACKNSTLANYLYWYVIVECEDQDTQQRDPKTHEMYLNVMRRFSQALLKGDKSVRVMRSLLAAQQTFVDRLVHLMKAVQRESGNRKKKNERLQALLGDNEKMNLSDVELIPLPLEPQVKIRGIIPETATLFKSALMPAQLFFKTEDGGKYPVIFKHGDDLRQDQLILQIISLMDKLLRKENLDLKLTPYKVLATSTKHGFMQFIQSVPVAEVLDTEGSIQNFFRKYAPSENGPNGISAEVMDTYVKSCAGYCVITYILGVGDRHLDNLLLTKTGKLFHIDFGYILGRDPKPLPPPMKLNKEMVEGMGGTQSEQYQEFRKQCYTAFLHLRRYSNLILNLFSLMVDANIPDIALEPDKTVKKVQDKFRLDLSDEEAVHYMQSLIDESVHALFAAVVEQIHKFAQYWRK

## CNc1nc(-c2ccc3c(N)n[nH]c3c2)cc(N2C[C@@H](C(=O)NC3CCCCC3)CC[C@H]2C)n1
[1]
  inhibition: Active
[2]
  inhibition: Active
[3]
  inhibition: Active

## Nc1cc(C(F)(F)F)c(-c2cc(N3CCOCC3)nc(N3CCOCC3)n2)cn1
U2OS [4]
  inhibition: Active
U2OS [5]
  inhibition: Active
U2OS [6]
  inhibition: inactive
U2OS [7]
  inhibition: inactive
U2OS [8]
  inhibition: Active

## COc1ccc(-c2ccc3c(N4CCOC[C@@H]4C)nc(N4CCOC[C@@H]4C)nc3n2)cc1CO
[9]
  inhibition: Active
[10]
  inhibition: Active

## CS(=O)(=O)N1CCN(Cc2cc3nc(-c4cccc5[nH]ncc45)nc(N4CCOCC4)c3s2)CC1
U2OS [11]
  inhibition: Active
U2OS [12]
  inhibition: Active
U2OS [13]
  inhibition: inactive
U2OS [14]
  inhibition: Active
U2OS [15]
  inhibition: Active
U2OS [16]
  inhibition: Active
U2OS [17]
  inhibition: Active
U2OS [18]
  inhibition: Active
U2OS [19]
  inhibition: Active
U2OS [20]
  inhibition: Active
[21]
  inhibition: inactive
U2OS [22]
  inhibition: inactive
[23]
  inhibition: inactive
U2OS [24]
  inhibition: Active
